According to ChEMBL document CHEMBL4138313 (J Med Chem, 2018):
pEC50, pIC50: −log10 of the molar value. The source made the active and inactive calls. No cut-off for these calls is given here.

Tests used:
MEF [1] = assay: Cytotoxicity against mouse wild type MEF cells assessed as reduction in cell viability after 4 to 7 days by cell-titer glo assay; assay type: cell-based
MEF [2] = assay: Cytotoxicity against mouse PARP1 deficient MEF cells assessed as reduction in cell viability after 4 to 7 days by cell-titer glo assay; assay type: cell-based
MEF [3] = assay: Cytotoxicity against mouse PARP2 deficient MEF cells expressing PARP1 assessed as reduction in cell viability after 4 to 7 days by cell-titer glo assay; assay type: cell-based
[4] = Cytotoxicity against human BRCA1-restored UWB1.289 cells assessed as reduction in cell viability after 4 to 7 days by cell-titer glo assay; assay type: cell-based
[5] = Cytotoxicity against human BRCA1-deficient UWB1.289 cells assessed as reduction in cell viability after 4 to 7 days by cell-titer glo assay; assay type: cell-based
[6] = molecular target: T1, Poly [ADP-ribose] polymerase tankyrase-1 (Homo sapiens, UniProt O95271); assay: Inhibition of human N-terminal GST-tagged TNKS1 (1001 to 1327 residues) expressed in baculovirus infected sf9 cells using histone as substrate after 1 hr by streptavidin-horseradish peroxidase-based luminescence assay
T1 sequence (O95271 whole entry): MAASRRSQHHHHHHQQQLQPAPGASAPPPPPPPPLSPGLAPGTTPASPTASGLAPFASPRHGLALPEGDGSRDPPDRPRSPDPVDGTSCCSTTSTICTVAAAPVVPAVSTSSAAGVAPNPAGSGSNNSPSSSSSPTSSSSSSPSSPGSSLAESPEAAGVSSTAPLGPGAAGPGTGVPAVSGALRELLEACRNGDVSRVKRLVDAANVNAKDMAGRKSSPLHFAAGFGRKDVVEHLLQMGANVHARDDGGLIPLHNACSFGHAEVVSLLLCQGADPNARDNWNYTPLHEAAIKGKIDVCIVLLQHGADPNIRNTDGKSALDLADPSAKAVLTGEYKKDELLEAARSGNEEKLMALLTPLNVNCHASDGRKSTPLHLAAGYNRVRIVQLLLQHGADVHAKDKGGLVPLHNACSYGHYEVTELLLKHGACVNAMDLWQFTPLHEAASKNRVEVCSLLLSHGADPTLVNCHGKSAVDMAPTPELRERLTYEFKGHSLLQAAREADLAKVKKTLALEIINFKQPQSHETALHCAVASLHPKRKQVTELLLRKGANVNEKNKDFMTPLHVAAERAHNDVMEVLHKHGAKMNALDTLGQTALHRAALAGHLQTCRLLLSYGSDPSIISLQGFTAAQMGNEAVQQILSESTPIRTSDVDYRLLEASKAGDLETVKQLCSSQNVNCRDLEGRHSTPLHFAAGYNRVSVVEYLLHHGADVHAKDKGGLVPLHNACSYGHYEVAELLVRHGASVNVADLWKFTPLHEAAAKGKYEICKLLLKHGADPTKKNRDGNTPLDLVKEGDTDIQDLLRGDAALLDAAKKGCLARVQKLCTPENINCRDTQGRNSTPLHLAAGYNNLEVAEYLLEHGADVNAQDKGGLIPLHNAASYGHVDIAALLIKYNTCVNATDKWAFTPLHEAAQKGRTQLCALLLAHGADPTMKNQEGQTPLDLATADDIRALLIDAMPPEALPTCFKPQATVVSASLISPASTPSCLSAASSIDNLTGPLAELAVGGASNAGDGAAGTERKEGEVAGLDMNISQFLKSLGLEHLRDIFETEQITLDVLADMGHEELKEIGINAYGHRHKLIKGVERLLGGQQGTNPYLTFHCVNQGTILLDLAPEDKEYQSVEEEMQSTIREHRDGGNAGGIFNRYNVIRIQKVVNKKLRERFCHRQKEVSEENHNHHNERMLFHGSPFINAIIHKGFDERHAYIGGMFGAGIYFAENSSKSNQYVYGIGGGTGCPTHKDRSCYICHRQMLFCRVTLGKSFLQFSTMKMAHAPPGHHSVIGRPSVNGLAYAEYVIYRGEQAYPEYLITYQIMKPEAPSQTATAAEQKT

[7] = molecular target: T2, Poly [ADP-ribose] polymerase tankyrase-2 (Homo sapiens, UniProt Q9H2K2); assay: Inhibition of human N-terminal GST-tagged TNKS2 (667 to 1166 residues) expressed in baculovirus infected sf9 cells using histone as substrate after 1 hr by streptavidin-horseradish peroxidase-based luminescence assay
T2 sequence (Q9H2K2 whole entry): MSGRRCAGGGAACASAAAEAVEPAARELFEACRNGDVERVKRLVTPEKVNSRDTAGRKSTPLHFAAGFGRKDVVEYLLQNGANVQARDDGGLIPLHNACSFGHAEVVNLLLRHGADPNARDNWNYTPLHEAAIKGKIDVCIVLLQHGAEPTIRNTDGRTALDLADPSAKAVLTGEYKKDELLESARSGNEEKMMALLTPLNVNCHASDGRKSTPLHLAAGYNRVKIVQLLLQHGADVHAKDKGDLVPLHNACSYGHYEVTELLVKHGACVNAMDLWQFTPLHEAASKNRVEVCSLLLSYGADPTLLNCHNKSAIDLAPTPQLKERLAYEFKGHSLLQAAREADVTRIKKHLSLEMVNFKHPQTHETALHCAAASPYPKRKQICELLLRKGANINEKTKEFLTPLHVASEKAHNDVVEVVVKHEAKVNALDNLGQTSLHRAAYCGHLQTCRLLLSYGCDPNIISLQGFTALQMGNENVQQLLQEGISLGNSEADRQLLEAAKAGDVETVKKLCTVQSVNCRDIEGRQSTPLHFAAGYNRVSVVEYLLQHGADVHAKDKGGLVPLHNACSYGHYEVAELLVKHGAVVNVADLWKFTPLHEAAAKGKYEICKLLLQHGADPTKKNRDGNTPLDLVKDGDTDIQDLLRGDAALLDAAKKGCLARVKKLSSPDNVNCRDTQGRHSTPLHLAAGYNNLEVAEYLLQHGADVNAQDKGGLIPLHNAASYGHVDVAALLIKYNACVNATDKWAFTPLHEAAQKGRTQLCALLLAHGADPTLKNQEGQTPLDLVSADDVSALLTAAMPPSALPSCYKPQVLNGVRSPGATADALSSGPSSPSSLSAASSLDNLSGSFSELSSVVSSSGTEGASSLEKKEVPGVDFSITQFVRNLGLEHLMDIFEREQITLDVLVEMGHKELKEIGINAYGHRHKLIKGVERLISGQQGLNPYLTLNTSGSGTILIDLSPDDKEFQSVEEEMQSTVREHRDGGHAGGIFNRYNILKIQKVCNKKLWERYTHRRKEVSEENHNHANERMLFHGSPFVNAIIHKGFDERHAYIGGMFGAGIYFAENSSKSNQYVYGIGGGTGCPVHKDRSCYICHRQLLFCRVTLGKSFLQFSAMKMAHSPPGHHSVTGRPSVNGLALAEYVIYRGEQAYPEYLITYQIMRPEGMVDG

[8] = Safety index, ratio compound EC50 to olaparib EC50 for BRCA1 deficient human UWB1.289 cells; assay type: ADME; settings: BRCA1-deficient UWB1.289 cells, read-out: Ratio EC50
How it was run: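 UWB1.289 cells were grown in 1:1 MEGM (bullet kit) and RPMI 1640 with 10% FBS and 1% pen/strep, at 37 °C, 5% CO2 and 15% O2. Cells were seeded at 1,000 cells/well and dosed after 24 h at 100–0.016 µM for 4–7 days. Viability was read by CellTiter-Glo luminescence and normalised to the vehicle mean.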

[9] = molecular target: T3, Poly [ADP-ribose] polymerase tankyrase-2 (Homo sapiens) (UniProt Q9H2K2); assay: Inhibition of human N-terminal GST-tagged TNKS2 (667 to 1166 residues) expressed in baculovirus infected sf9 cells at 10 uM using histone as substrate after 1 hr by streptavidin-horseradish peroxidase-based luminescence assay
T3 sequence (whole entry): T2 sequence (Q9H2K2 whole entry)
How it was run: (§1)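 Run by an outside contractor using PARP or TNKS kit protocols, in duplicate, at room temperature for 1 h in histone-coated wells. The Tris·HCl pH 8.0 reaction buffer held NAD+, biotinylated NAD+, activated DNA, enzyme and compound. Streptavidin-HRP was then added for 30 min at room temperature, followed by developer reagents and a luminescence read.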

[10] = molecular target: T4, Poly [ADP-ribose] polymerase 1 (Homo sapiens, UniProt P09874); assay: Binding affinity to PARP1 in human OVCAR8 cells assessed as reduction in [125I]-KX1 binding by gamma counting analysis; assay type: cell-based
T4 sequence (P09874 whole entry): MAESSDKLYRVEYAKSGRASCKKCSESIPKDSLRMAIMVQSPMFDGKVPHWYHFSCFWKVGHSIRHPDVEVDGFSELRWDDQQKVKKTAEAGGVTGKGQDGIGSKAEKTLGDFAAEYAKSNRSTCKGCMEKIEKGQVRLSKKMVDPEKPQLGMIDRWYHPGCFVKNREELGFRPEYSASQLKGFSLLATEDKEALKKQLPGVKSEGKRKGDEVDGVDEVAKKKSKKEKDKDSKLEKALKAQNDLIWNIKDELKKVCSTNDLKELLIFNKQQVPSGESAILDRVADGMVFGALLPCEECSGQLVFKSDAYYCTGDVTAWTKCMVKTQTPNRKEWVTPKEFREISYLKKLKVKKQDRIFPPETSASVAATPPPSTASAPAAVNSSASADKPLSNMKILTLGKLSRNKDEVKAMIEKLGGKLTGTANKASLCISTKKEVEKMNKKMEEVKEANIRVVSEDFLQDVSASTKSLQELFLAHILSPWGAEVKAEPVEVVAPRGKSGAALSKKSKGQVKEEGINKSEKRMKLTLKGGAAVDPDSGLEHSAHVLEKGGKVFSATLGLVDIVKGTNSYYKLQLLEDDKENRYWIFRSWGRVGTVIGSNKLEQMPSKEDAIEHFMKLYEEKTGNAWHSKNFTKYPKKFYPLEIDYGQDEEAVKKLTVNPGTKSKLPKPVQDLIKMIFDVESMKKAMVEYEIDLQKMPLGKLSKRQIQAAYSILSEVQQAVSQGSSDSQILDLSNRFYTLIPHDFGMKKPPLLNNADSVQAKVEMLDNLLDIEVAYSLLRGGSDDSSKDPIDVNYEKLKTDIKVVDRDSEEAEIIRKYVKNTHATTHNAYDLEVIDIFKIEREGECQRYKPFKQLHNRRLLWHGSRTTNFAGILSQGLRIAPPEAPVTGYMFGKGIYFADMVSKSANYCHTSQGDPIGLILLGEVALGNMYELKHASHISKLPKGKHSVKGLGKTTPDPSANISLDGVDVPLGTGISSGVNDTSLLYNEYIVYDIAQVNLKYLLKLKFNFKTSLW

[11] = Cytotoxicity against human OVCAR8 cells assessed as cell survival at 10 uM after 4 to 7 days by cell-titer glo assay; assay type: cell-based, OVCAR-8; settings: OVCAR8 cells, read-out: Activity
MEF [12] = assay: Cytotoxicity against mouse wild type MEF cells assessed as reduction in cell viability at 0.016 to 100 uM after 4 to 7 days by cell-titer glo assay; assay type: cell-based
How it was run: (§2)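 Cells kept at 37 °C, 5% CO2, 15% O2 in RPMI 1640 with 10% FBS and 1% penicillin/streptomycin. Seeded at 1,000 cells/well and dosed 24 h later at 100–0.016 µM. Exposure lasted 4–7 days, then viability was read by CellTiter Glo luminescence. Signal was normalized to percent survival against the mean of vehicle controls. Three repeat experiments.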

MEF [13] = assay: Cytotoxicity against mouse PARP1 deficient MEF cells assessed as reduction in cell viability at 0.016 to 100 uM after 4 to 7 days by cell-titer glo assay; assay type: cell-based; how it was run: as §2
[14] = molecular target: T4, Poly [ADP-ribose] polymerase 1; assay: Inhibition of PARP1 (unknown origin) at 10 uM; how it was run: as §1

Structure (SMILES) | pEC50 (MEF [1]) | pEC50 (MEF [2]) | pEC50 (MEF [3]) | pEC50 [4] | pEC50 [5] | pIC50 [6] | pIC50 [7] | selectivity ratio [8] | inhibition [9] | pIC50 [10] | viability at 10 µM [11] [%] | Activity (MEF [12]) [%] | Activity (MEF [13]) [%] | inhibition [14]
CC(C)(C)OC(=O)N1CCC2(CCN(C(=O)c3cc(Cc4n[nH]c(=O)c5ccccc45)ccc3F)C2)C1 (stereo unspecified) | 4.76 | 4.33 | 4.63 | 5.13 | 5.38 | 6.00 | 6.24 | 20 to 40 | Active |  |  |  |  | 
CC(C)(C)OC(=O)N1CCC2(CC1)CCN(C(=O)c1cc(Cc3n[nH]c(=O)c4ccccc34)ccc1F)C2 | 5.03 | 4.34 | 4.50 | 5.21 | 5.08 | 5.52 | 6.02 | 20 to 40 | Active | 5.96 |  |  |  | 
O=C(c1cc(Cc2n[nH]c(=O)c3ccccc23)ccc1F)N1CC2(C1)CN(C(=O)C1CC1)C2 |  |  | 4.22 | 4.92 | 5.82 |  |  | 7 |  |  | 80 | < 50 | < 50 | Active
CC(C)(C)OC(=O)N1CCC2(CC1)CCN(C(=O)c1cc(Cc3n[nH]c(=O)c4ccccc34)ccc1F)CC2 | 4.77 | 4.36 | 4.72 | 5.40 | 5.57 | 5.24 | 5.55 | 20 to 40 | Active |  |  |  |  | 
